Active and inactive are the calls of the source.
Key:
[1] = biological target: T1, Receptor-type tyrosine-protein phosphatase zeta (Homo sapiens, UniProt P23471); assay: Inhibition of PTPRZ1 in human HeLa cells assessed as increase in EGF-induced tryrosine phosphorylation at 0.1 to 10 uM incubated for 10 mins after EGF stimulation for 10 mins by ELISA relative to control; assay type: cell-based
In short: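 HeLa cells were grown in RPMI-1640 with 10% FBS and seeded at 2 × 10^4 cells/well in triplicate. After 24 h serum starvation, cells received 50 ng/mL EGF for 10 min, then compound at 0.1, 1.0 or 10.0 μM for 10 min, against 0.25% DMSO control. Total phosphotyrosine was measured by a tyrosine-phosphorylation ELISA kit. A rise of at least 10% was the selection criterion.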

[2] = biological target: T1, Receptor-type tyrosine-protein phosphatase zeta; assay: Inhibition of human recombinant PTPRZ1 using pNPP as substrate at 1 uM by fluorescence spectrometric analysis relative to control
In short: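 Screening used single-point testing at 1.0 μM against 0.1 μM human recombinant PTPRZ1 with p-NPP substrate. Phosphate release was detected with a phosphate sensor reagent by fluorescence (excitation 430 nm, emission 450 nm). The cutoff for activity was at least 10% inhibition of phosphatase activity.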

[3] = biological target: T1, Receptor-type tyrosine-protein phosphatase zeta; assay: Inhibition of human recombinant PTPRZ1 using pNPP as substrate by fluorescence spectrometric analysis
In short: (§1)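 Human recombinant enzyme (PTPRZ1 or PTP1B) was used at 0.1 μM with p-NPP substrate. Released phosphate was detected with a phosphate sensor reagent as a fluorescence increase (excitation 430 nm, emission 450 nm). IC50 was derived from compound concentrations of 0.001–100 μM.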

[4] = biological target: T2, Tyrosine-protein phosphatase non-receptor type 1 (Homo sapiens, UniProt P18031); assay: Inhibition of human recombinant PTP1B using pNPP as substrate by fluorescence spectrometric analysis; in short: as §1
T2 sequence (P18031 whole entry): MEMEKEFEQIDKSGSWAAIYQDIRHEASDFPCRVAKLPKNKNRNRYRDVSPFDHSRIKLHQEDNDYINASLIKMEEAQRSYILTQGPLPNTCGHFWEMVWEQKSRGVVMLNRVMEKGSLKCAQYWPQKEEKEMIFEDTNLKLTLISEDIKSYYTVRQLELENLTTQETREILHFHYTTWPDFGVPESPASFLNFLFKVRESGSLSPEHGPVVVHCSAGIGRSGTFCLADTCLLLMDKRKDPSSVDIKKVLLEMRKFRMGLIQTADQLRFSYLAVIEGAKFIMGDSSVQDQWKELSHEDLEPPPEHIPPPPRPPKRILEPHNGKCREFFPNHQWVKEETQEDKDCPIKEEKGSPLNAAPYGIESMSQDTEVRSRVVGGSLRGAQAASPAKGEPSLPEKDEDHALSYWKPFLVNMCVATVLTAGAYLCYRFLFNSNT

[5] = biological target: T1, Receptor-type tyrosine-protein phosphatase zeta; assay: Inhibition of PTPRZ1 in human SH-SY5Y cells assessed as increase in TrkA tryrosine 490 phosphorylation at 1 to 10 uM after 20 mins by Western blot analysis relative to control; assay type: cell-based
In short: (§2)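 Human SH-SY5Y cells were grown in EMEM/F12 (1:1) with 10% FBS at 37 °C, 5% CO2, then switched to serum-free medium. They were treated for 20 min with 1.0, 5.0 or 10.0 μM compound or DMSO vehicle. Lysates (20 μg protein) were western blotted for phospho-TrkA Y490 and phospho-ALK Y1278, reprobed for total TrkA/ALK, detected by ECL and quantified by densitometry. Data are mean ± S.E.M., ANOVA/Tukey.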

[6] = biological target: T1, Receptor-type tyrosine-protein phosphatase zeta; assay: Inhibition of PTPRZ1 in human SH-SY5Y cells assessed as increase in Alk tryrosine 1278 phosphorylation at 1 to 10 uM after 20 mins by Western blot analysis relative to control; assay type: cell-based; in short: as §2
PC-12 = assay: Cytoprotective activity against amphetamine-induced toxicity in rat PC12 cells at 1 uM after 20 hrs by MTT assay; assay type: functional, cell-based
In short: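 Rat PC12 cells were grown in RPMI-1640 with 10% FBS at 10^4 cells/well. They were incubated for 20 h with 1.0 mM amphetamine plus 1.0 μM compound. Viability was read by MTT: cells were washed, given medium with MTT (20 μL of a 5 mg/mL stock) for 4 h, solubilized in DMSO, and absorbance read at 570 nm. Data are mean ± S.E.M., compared by one-way ANOVA with Tukey's test.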

[7] = Drug level in mouse brain at 60 mg/kg after 1 hr by GC-MS analysis; assay type: ADME, organism-based; conditions: read-out: Drug uptake
In short: (§3)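 Mice were dosed at 60 mg/kg by oral gavage and killed 1 h later. Brain and plasma were analyzed by GC-MS (EI at 70 eV, full scan m/z 50–600). Plasma (100 μL) was precipitated with three volumes of cold methanol, dried and reconstituted in heptane. The reference was a standard serially half-diluted in heptane from 5 μg/mL. Concentrations were a preliminary estimate.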

[8] = Drug level in mouse plasma at 60 mg/kg after 1 hr by GC-MS analysis; assay type: ADME, organism-based; in short: as §3
[9] = biological target: T1, Receptor-type tyrosine-protein phosphatase zeta; assay: Inhibition of PTPRZ1 (unknown origin) using pNPP as substrate preincubated for 15 mins followed by substrate addition measured after 10 mins by spectrophotometric analysis

T1 sequence (P23471 whole entry): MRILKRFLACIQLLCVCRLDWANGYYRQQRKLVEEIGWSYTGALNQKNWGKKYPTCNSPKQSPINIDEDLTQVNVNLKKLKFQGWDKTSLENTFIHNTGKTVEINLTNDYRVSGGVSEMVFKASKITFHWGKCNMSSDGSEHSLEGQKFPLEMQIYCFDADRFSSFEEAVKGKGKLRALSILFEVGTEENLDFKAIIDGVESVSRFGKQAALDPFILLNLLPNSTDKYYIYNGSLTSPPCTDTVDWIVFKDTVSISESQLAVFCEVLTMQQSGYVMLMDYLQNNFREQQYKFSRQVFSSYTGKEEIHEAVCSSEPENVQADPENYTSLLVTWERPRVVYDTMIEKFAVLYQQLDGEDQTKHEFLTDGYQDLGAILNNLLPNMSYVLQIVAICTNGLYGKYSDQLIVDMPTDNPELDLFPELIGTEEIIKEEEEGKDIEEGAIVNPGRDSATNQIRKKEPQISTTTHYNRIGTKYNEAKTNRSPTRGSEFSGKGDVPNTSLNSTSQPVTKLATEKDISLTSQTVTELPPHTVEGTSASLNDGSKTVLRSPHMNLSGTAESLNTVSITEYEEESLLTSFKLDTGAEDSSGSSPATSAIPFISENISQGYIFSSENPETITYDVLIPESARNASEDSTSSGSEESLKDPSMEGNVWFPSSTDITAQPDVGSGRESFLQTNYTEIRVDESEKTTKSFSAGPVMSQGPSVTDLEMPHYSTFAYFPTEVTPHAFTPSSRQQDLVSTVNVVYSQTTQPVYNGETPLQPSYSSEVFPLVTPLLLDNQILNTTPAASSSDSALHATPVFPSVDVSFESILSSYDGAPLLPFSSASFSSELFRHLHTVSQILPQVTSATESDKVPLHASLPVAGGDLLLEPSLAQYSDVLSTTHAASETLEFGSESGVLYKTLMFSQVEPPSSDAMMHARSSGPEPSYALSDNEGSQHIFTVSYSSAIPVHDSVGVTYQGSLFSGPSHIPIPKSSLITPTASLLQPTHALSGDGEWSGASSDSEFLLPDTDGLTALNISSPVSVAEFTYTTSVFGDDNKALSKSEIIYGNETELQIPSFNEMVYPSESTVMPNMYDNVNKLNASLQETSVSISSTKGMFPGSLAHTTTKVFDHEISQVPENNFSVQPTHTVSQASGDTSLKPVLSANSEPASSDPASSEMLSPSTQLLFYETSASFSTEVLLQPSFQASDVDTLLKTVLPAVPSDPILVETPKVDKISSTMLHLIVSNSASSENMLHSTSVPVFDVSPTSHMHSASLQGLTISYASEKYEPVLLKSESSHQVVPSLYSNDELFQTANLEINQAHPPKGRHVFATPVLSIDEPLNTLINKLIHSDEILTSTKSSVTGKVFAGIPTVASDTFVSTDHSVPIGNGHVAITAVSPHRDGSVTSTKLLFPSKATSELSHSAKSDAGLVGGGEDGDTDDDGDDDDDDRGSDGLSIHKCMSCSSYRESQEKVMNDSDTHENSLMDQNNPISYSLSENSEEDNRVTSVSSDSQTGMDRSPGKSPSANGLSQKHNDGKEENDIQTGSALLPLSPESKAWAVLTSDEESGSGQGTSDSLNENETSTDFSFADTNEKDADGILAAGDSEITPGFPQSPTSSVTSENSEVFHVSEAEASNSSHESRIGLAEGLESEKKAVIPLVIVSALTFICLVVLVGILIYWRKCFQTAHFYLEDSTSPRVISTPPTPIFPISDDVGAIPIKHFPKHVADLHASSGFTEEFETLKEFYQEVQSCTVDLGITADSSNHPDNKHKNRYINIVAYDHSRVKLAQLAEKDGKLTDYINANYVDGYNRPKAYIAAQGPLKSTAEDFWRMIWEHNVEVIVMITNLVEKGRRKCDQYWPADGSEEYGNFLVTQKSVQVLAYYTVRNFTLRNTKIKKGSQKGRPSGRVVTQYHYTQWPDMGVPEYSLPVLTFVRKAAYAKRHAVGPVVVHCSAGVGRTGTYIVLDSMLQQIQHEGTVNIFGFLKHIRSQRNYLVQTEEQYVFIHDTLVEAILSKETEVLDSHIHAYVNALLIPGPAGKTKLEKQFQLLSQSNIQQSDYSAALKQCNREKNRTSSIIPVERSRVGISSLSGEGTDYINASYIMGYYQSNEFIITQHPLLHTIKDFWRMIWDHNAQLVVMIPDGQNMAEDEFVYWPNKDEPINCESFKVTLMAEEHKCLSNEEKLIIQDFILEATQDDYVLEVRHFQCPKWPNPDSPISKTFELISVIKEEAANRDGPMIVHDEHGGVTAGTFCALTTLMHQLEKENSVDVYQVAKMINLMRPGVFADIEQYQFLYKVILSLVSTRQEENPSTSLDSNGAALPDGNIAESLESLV

SMILES: O=C(NCc1ccc(SC(F)(F)F)cc1)c1ccc(SC(F)(F)F)cc1
- inhibition [1]: ≥ 10%
- inhibition [2]: ≥ 10%
- IC50 [3]: > 100000 nM
- IC50 [4]: Not Active

SMILES: FC(F)(F)Sc1ccc(COc2ccc(SC(F)(F)F)cc2)cc1
- inhibition [1]: ≥ 10%
- inhibition [2]: ≥ 10%
- IC50 [3]: 100 nM
- IC50 [4]: Not Active
- fold change (FC) [5]: 2 to 3
- fold change (FC) [6]: 2
- Activity (PC-12): Active
- concentration at 1 h [7]: 500 to 1000 ng/mL
- concentration at 1 h [8]: 100 to 300 ng/mL

SMILES: O=C(Cc1ccc(SC(F)(F)F)cc1)Nc1ccc(SC(F)(F)F)cc1
- inhibition [1]: ≥ 10%
- inhibition [2]: inactive

SMILES: FC(F)(F)Sc1ccc(CNCc2ccc(SC(F)(F)F)cc2)cc1
- inhibition [1]: ≥ 10%
- inhibition [2]: ≥ 10%
- IC50 [3]: 100 nM
- IC50 ([4]; read-out: IC50): 700 nM

SMILES: O=C(Cc1ccc(S(=O)(=O)C(F)(F)F)cc1)Nc1ccc(S(=O)(=O)C(F)(F)F)cc1
- inhibition [1]: ≥ 10%
- inhibition [2]: ≥ 10%
- IC50 [3]: > 10000 nM
- IC50 [4]: Not Active

SMILES: FC(F)(F)Sc1ccc(NCc2ccc(Cl)cc2)cc1
- inhibition [1]: inactive

SMILES: O=S(=O)(c1ccc(OCc2ccc(SC(F)(F)F)cc2)cc1)C(F)(F)F
- inhibition [1]: inactive
- inhibition [2]: inactive
- fold change (FC) [5]: 2 to 3

SMILES: FC(F)(F)Sc1ccc(NCc2ccccc2)cc1
- inhibition [1]: ≥ 10%
- inhibition [2]: ≥ 10%
- IC50 [3]: 5000 nM
- IC50 ([4]; read-out: IC50): 1000 nM

SMILES: FC(F)(F)Sc1ccc(CN(Cc2ccc(SC(F)(F)F)cc2)Cc2ccc(SC(F)(F)F)cc2)cc1
- inhibition [1]: ≥ 10%
- inhibition [2]: < 10%

SMILES: O=C(Nc1ccc(SC(F)(F)F)cc1)c1ccc(SC(F)(F)F)cc1
- inhibition [1]: ≥ 10%
- inhibition [2]: inactive

SMILES: O=C(Nc1ccc(S(=O)(=O)C(F)(F)F)cc1)c1ccc(S(=O)(=O)C(F)(F)F)cc1
- inhibition [1]: inactive
- inhibition [2]: inactive

SMILES: FC(F)(F)Sc1ccc(CNc2ccc(SC(F)(F)F)cc2)cc1
- inhibition [1]: ≥ 10%
- inhibition [2]: inactive

SMILES: O=C(Cc1ccc(S(=O)(=O)C(F)(F)F)cc1)NCc1ccc(S(=O)(=O)C(F)(F)F)cc1
- inhibition [1]: ≥ 10%
- inhibition [2]: inactive

SMILES: FC(F)(F)Sc1ccc(OCc2ccncc2)cc1
- inhibition [1]: < 10%
- inhibition [2]: inactive

SMILES: FC(F)(F)Sc1ccc(CNCc2ccccc2)cc1
- inhibition [1]: inactive

SMILES: O=S(=O)(c1ccc(COc2ccc(S(=O)(=O)C(F)(F)F)cc2)cc1)C(F)(F)F
- inhibition [1]: inactive
- IC50 [9]: 3500 nM
- inhibition [2]: inactive

SMILES: O=C(Cc1ccc(SC(F)(F)F)cc1)NCc1ccc(SC(F)(F)F)cc1
- inhibition [1]: ≥ 10%
- inhibition [2]: ≥ 10%
- IC50 [3]: 800 nM
- IC50 [4]: Not Active

Reference: ChEMBL document CHEMBL4251614, “Development of inhibitors of receptor protein tyrosine phosphatase β/ζ (PTPRZ1) as candidates for CNS disorders” (Eur J Med Chem, 2018)
